Data as given in ChEMBL document CHEMBL1914423, “New imidazo[2,1-b]thiazole derivatives: synthesis, in vitro anticancer evaluation, and in silico studies” (Eur J Med Chem, 2011).

How the values were obtained:
Assay type in all cases: functional
[1] = tested on: MDA-MB-468; experiment: Anticancer activity against human MDA-MB-468 cells assessed as cell growth at 10^-5 M after 48 hrs by SRB assay; details: MDA-MB-468, 48 h, read-out: Activity
[2] = tested on: K562; experiment: Anticancer activity against human K562 cells assessed as cell growth at 10^-5 M after 48 hrs by SRB assay; details: K562, 48 h, read-out: Activity
Method in brief: (§1)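 NCI-60 single-dose screen at one concentration. Cells grown in RPMI 1640 with 5% FBS and 2 mM L-glutamine, plated at 5000–40,000 cells/well, and pre-incubated 24 h at 37 °C in 5% CO2 before DMSO-dissolved drug was added. Cells fixed with TCA, SRB-stained, absorbance read at 515 nm. Percent growth calculated against time-zero and untreated control plates.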

[3] = tested on: OVCAR-5; experiment: Anticancer activity against human OVCAR5 cells assessed as cell growth at 10^-5 M after 48 hrs by SRB assay; details: OVCAR-5, 48 h, read-out: Activity
[4] = tested on: SF-295; experiment: Anticancer activity against human SF295 cells assessed as cell growth at 10^-5 M after 48 hrs by SRB assay; details: SF-295, 48 h, read-out: Activity
[5] = tested on: SK-MEL-2; experiment: Anticancer activity against human SK-MEL-2 cells after 48 hrs by SRB assay; details: SK-MEL-2, 48 h
[6] = tested on: A498; experiment: Anticancer activity against human A498 cells assessed as cell growth at 10^-5 M after 48 hrs by SRB assay; details: A498, 48 h, read-out: Activity; method in brief: as §1
[7] = tested on: MCF7; experiment: Anticancer activity against human MCF7 cells assessed as cell growth at 10^-5 M after 48 hrs by SRB assay; details: MCF7, 48 h, read-out: Activity; method in brief: as §1
[8] = tested on: COLO 205; experiment: Anticancer activity against human COLO205 cells assessed as cell growth at 10^-5 M after 48 hrs by SRB assay; details: COLO 205, 48 h, read-out: Activity; method in brief: as §1
[9] = tested on: 786-0; experiment: Anticancer activity against human 786-0 cells assessed as cell growth at 10^-5 M after 48 hrs by SRB assay; details: 786-0, 48 h, read-out: Activity; method in brief: as §1
[10] = tested on: NCI-H522; experiment: Anticancer activity against human NCI-H522 cells after 48 hrs by SRB assay; details: NCI-H522, 48 h
[11] = tested on: EKVX; experiment: Anticancer activity against human EKVX cells assessed as cell growth at 10^-5 M after 48 hrs by SRB assay; details: read-out: Activity; method in brief: as §1
[12] = tested on: PC-3; experiment: Anticancer activity against human PC3 cells assessed as cell growth at 10^-5 M after 48 hrs by SRB assay; details: PC-3, 48 h, read-out: Activity
[13] = tested on: NCI/ADR-RES; experiment: Anticancer activity against human NCI/ADR-RES cells assessed as cell growth at 10^-5 M after 48 hrs by SRB assay; details: read-out: Activity
[14] = tested on: U-251; experiment: Anticancer activity against human U251 cells assessed as cell growth at 10^-5 M after 48 hrs by SRB assay; details: U-251, 48 h, read-out: Activity
Method in brief: (§2)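 NCI-60 single-dose screen: cells in RPMI 1640 with 5% FBS and 2 mM L-glutamine, plated at 5000–40,000 cells/well by doubling time, and preincubated 24 h at 37 °C. Compound given at one concentration from DMSO stock. Cells TCA-fixed and SRB-stained, absorbance at 515 nm. Percent growth relative to time-zero and untreated controls; inhibition % = 100 − growth %.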

[15] = tested on: DU-145; experiment: Anticancer activity against human DU145 cells assessed as cell growth at 10^-5 M after 48 hrs by SRB assay; details: DU-145, 48 h, read-out: Activity; method in brief: as §1
[16] = tested on: SNB-75; experiment: Anticancer activity against human SNB75 cells assessed as cell growth at 10^-5 M after 48 hrs by SRB assay; details: SNB-75, 48 h, read-out: Activity; method in brief: as §2
[17] = tested on: SR; experiment: Anticancer activity against human SR cells assessed as cell growth at 10^-5 M after 48 hrs by SRB assay; details: read-out: Activity; method in brief: as §2
[18] = tested on: HOP-62; experiment: Anticancer activity against human HOP62 cells assessed as cell growth at 10^-5 M after 48 hrs by SRB assay; details: HOP-62, 48 h, read-out: Activity; method in brief: as §1
[19] = tested on: LOX IMVI; experiment: Anticancer activity against human LOXIMVI cells assessed as cell growth at 10^-5 M after 48 hrs by SRB assay; details: read-out: Activity; method in brief: as §1
[20] = tested on: A549; experiment: Anticancer activity against human A549 cells assessed as cell growth at 10^-5 M after 48 hrs by SRB assay; details: A549, 48 h, read-out: Activity; method in brief: as §1
[21] = tested on: NCI-H226; experiment: Anticancer activity against human NCI-H226 cells assessed as cell growth at 10^-5 M after 48 hrs by SRB assay; details: NCI-H226, 48 h, read-out: Activity
[22] = tested on: NCI-H460; experiment: Anticancer activity against human NCI-H460 cells assessed as cell growth at 10^-5 M after 48 hrs by SRB assay; details: NCI-H460, 48 h, read-out: Activity
[23] = tested on: HOP-92; experiment: Anticancer activity against human HOP92 cells assessed as cell growth at 10^-5 M after 48 hrs by SRB assay; details: HOP-92, 48 h, read-out: Activity; method in brief: as §1
[24] = tested on: SK-OV-3; experiment: Anticancer activity against human SKOV3 cells assessed as cell growth at 10^-5 M after 48 hrs by SRB assay; details: SK-OV-3, 48 h, read-out: Activity
[25] = tested on: SNB-19; experiment: Anticancer activity against human SNB19 cells assessed as cell growth at 10^-5 M after 48 hrs by SRB assay; details: SNB-19, 48 h, read-out: Activity
[26] = tested on: CCRF-CEM; experiment: Anticancer activity against human CCRF-CEM cells assessed as cell growth at 10^-5 M after 48 hrs by SRB assay; details: read-out: Activity; method in brief: as §1
[27] = tested on: SK-MEL-5; experiment: Anticancer activity against human SK-MEL-5 cells assessed as cell growth at 10^-5 M after 48 hrs by SRB assay; details: SK-MEL-5, 48 h, read-out: Activity
[28] = tested on: OVCAR-8; experiment: Anticancer activity against human OVCAR8 cells assessed as cell growth at 10^-5 M after 48 hrs by SRB assay; details: OVCAR-8, 48 h, read-out: Activity
[29] = tested on: KM12; experiment: Anticancer activity against human KM12 cells assessed as cell growth at 10^-5 M after 48 hrs by SRB assay; details: KM12, 48 h, read-out: Activity; method in brief: as §1
[30] = tested on: NCI-H23; experiment: Anticancer activity against human NCI-H23 cells assessed as cell growth at 10^-5 M after 48 hrs by SRB assay; details: NCI-H23, 48 h, read-out: Activity
[31] = tested on: HCT-15; experiment: Anticancer activity against human HCT15 cells assessed as cell growth at 10^-5 M after 48 hrs by SRB assay; details: HCT-15, 48 h, read-out: Activity; method in brief: as §1
[32] = tested on: SF-268; experiment: Anticancer activity against human SF268 cells assessed as cell growth at 10^-5 M after 48 hrs by SRB assay; details: SF-268, 48 h, read-out: Activity
[33] = read-out: LC50 (the source's name)

O=C(NCCNc1nccc(-c2c(-c3cccc(O)c3)nc3sccn23)n1)c1ccccc1O
growth at 10 µM [1]: 52%
growth at 10 µM [2]: 40.5%
growth at 10 µM [3]: 88.7%
growth at 10 µM [4]: 46.4%
GI50 [5]: 651 nM
TGI [5]: 15.9 µM
CC50 [5, 33]: > 100 µM
growth at 10 µM [6]: 104%
growth at 10 µM [7]: 37%
growth at 10 µM [8]: 66.5%
growth at 10 µM [9]: 64.6%
GI50 [10]: 4.83 µM
TGI [10]: 20.4 µM
CC50 [10, 33]: 57 µM
growth at 10 µM [11]: 66.8%
growth at 10 µM [12]: 51.1%
growth at 10 µM [13]: 73.6%
growth at 10 µM [14]: 61.6%
growth at 10 µM [15]: 67.2%
growth at 10 µM [16]: 40.6%
growth at 10 µM [17]: 63.2%
growth at 10 µM [18]: 114%
growth at 10 µM [19]: 33.5%
growth at 10 µM [20]: 43.3%
growth at 10 µM [21]: 80.5%
growth at 10 µM [22]: 57%
growth at 10 µM [23]: 59.9%
growth at 10 µM [24]: 60.5%
growth at 10 µM [25]: 90.2%
growth at 10 µM [26]: 18.9%
growth at 10 µM [27]: 22.7%
growth at 10 µM [28]: 41.3%
growth at 10 µM [29]: 46.7%
growth at 10 µM [30]: 57.4%
growth at 10 µM [31]: 54.5%
growth at 10 µM [32]: 62.5%
